Measurements reported in paper PMC3112262 (The Journal of surgical research, 2011).
Ends that are not written are not given here.

Legend:
[1] = tested on: human pleural mesothelial cells (CRL-9444); assay: IL-6 ELISA, cytokine-stimulated mesothelial cells; type: cell-based; details: for cytokine-induced IL-6 expression, time and dose dependence: 0.1, 1, or 10 ng/mL cytokine, 2, 6, 12, 24 h, triplicate
How it was run: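 Human pleural mesothelial cells were grown in supplemented Medium199 with 10% FBS and held 24 h in serum-free medium before cytokine (IL-1β or TNF-α) and/or test compound treatment. Media IL-6 was measured by sandwich ELISA at room temperature with 300 rpm shaking and ABTS substrate. Absorbance was read at 405 nm minus 650 nm every 5 min for 50 min. Samples were run in triplicate and normalised to cell number by Hoechst 33342 DNA stain.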

[2] = tested on: hnRNPA0 in mesothelial cells; assay: Western blot, hnRNPA0 phosphorylation; type: cell-based, human; details: 1 ng/ml IL-1β
How it was run: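 Human pleural mesothelial cell line grown to confluence, serum-starved 24 h, then given 1 ng/ml IL-1β with or without test compound (1000 or 3000 µM), added together, for 6 and 12 h. Lysed in urea/phosphatase-inhibitor buffer. 20 µg protein run on 12% gels, probed for phospho-hnRNPA0 (Ser84) and β-actin, detected by infrared imaging. Band intensity normalized to β-actin.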

MK2 = details: ref [35]; cited from earlier work
[3] = effect of the CPP sequence; ref [37]; cited from earlier work
[4] = tested on: HSPB1 in human keloid fibroblasts; details: ref [36]; cited from earlier work
kinase = details: cited from earlier work
[5] = rat
[6] = molecular target: human recombinant MK2 (h) (Homo sapiens, UniProt P49137); assay: Radiometric MK2 kinase inhibition; type: biochemical
Sequence of human recombinant MK2 (h) (P49137 whole entry): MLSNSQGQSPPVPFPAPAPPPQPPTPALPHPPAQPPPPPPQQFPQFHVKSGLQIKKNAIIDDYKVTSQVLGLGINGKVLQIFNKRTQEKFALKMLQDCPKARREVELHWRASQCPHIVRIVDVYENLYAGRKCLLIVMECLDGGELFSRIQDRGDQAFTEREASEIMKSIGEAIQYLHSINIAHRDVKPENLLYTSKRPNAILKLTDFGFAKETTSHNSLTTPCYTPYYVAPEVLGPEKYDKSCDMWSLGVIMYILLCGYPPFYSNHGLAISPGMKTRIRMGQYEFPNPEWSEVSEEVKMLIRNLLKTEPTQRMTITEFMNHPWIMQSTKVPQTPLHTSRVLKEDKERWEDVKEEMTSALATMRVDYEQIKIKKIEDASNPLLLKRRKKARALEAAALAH

mesothelial cells = details: ref [37]; cited from earlier work
rat colon anastomosis [7] = assay: Anastomotic healing: hydroxyproline assay; type: in vivo; details: single treatment at surgery, both time points (4 and 10 days)
rat colon anastomosis [8] = details: in vivo

With “IL-1β: interleukin-1β (Peprotech), stimulating cytokine” the “IL-6 expression after six hours, all three concentrations” value ([1]; 0.1, 1, 10 ng/mL IL-1β, 6 h) was “significantly increased IL-6 expression after six hours (p<0.05)”, the “cytokine-induced IL-6 expression, time and dose dependence” value [1] was “increased IL-6 expression in a time- and dose-dependent manner” and the “IL-6 expression at 24 hours, two higher concentrations” value ([1]; 1 and 10 ng/mL IL-1β, 24 h) was “induced similar levels of IL-6 expression”. For the same substance, the “upregulation of phosphorylated hnRNPA0” value ([2]; 6 h, compared to controls, normalized to β-actin) was 2 fold and the “phosphorylation of hnRNPA0 at 12 hours” value ([2]; 12 h) was “no longer upregulates the phosphorylation of hnRNPA0”.
In the case of “KKKALNRQLGVAA [Hayess and Benndorf peptide]”, the “MK2 activity in vitro” value (MK2) is given as “does inhibit MK2 activity in vitro”.
With TNF-α the “IL-6 expression, 0.1 ng/mL” value ([1]; 0.1 ng/mL TNF-α) was “rarely produced significant increases in IL-6”, the “IL-6 expression, 1 ng/mL” value ([1]; 1 ng/mL TNF-α, versus untreated control) was “did not always significantly upregulate IL-6 expression above the untreated control” and the “cytokine-induced IL-6 expression, time and dose dependence” value [1] was “increased IL-6 expression in a time- and dose-dependent manner”. The “IL-6 induction potency relative to IL-1β” value ([1]; excluding 24-hour time point for the highest TNF-α dose) was “less potent inducer of IL-6 expression than IL-1β”.
In the case of WLRRIKAWLRRIKALNRQLGVAA, the toxicity [3] is listed as “increased its associated toxicity”, the HSPB1 phosphorylation [4] is listed as “inhibited HSPB1 phosphorylation in human keloid fibroblasts” and the kinase specificity (kinase; effect of the CPP sequence, ref [37]) is listed as “dramatically decreased the kinase specificity of the peptide”.
In the case of YARAAARQARA, the “peptide specificity conferred by the CPP” value (kinase; ref [38]) is given as “maximizes peptide specificity”.
In the case of YARAAARQARAKALARQLGVAA-NH2 [MMI-0100], the “in vivo side effects” value [5] is reported as “no obvious in vivo side effects”, the “animals lost from the treatment group” value ([5]; in vivo) is reported as “One animal was lost” and the complications of anastomosis ([5]; in vivo) is reported as “did not cause any of these complications”. The IC50 [6] was 22 µM, the “highest concentration used versus toxic dose for mesothelial cells” value (mesothelial cells) was “well below the toxic dose for mesothelial cells” and the “intestinal hydroxyproline content in words” value (rat colon anastomosis [7]) was “did not significantly affect rat weight gain, anastomosis bursting pressure or intestinal hydroxyproline (OHP) content at either time point”. For the same substance, the “anastomosis bursting pressure in words” value (rat colon anastomosis [8]) was “did not significantly affect rat weight gain, anastomosis bursting pressure”.
